In one series the target is Gamma-secretase. The series is described as follows: Modulatory activity of gamma secretase in human H4 cells overexpressing human APP695 K595N/M596L mutant assessed as decrease in amyloidbeta42 levels at 24 hrs by Alphalisa method. The format is cell-based. In outline: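 H4 neuroglioma cells stably expressing APP695 Swedish mutant, in IMDM with 10% FCS and […] hygromycin B, at 37 °C, 5% CO2. Compounds added 3-4 h after plating and incubated 24 h, typically 4 µM down to 0.0013 µM in half-log steps (8 points), final Me2SO 0.4%. Secreted Aβ in supernatant quantified by AlphaLisa (3 h antibody mix, then donor beads 30 min, RT). IC50 by nonlinear regression.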

The nature of series [1]: Distribution coefficient between 1-octanol and phosphate buffer, logD of the compound after 24 hrs by shake flask assay. It counts as physicochemical. The settings on record: 1-octanol/phosphate buffer. In outline:
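CAMDIS high-throughput shake-flask method. PVDF membranes impregnated with 1-octanol are dipped in 25 mM phosphate buffer, pH 7.4, containing the compound, then shaken 24 h at 23 °C. Remaining aqueous concentration measured by LC/MS. logD calculated from the aqueous concentration with and without octanol impregnation, and the phase ratio.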

A short description of series [2]: Solubility of compound in PBS buffer at pH 6.5 incubated for over night by HPLC-UV based LYSA assay. The format is physicochemical. Summed up: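 Duplicate samples from 10 mM DMSO stocks. DMSO evaporated, residue dissolved in 0.05 M phosphate buffer, pH 6.5, stirred 1 h, shaken 2 h, left overnight, then filtered. Filtrate and its 1/10 dilution measured by direct UV or HPLC-UV against a four-point calibration curve.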

As usually defined, the IC50 is the point on the concentration scale where inhibition reaches its midpoint. By logD is commonly meant lipophilicity at a set pH, counting ionised and neutral species. A higher logD goes with a more lipophilic compound. For orientation: solubility means the dissolved amount per volume that the medium holds. Read a high solubility as a readily soluble substance.

≈ marks a conversion by molar mass, not a printed value.

For `Cc1nnc(C23CC(Nc4nc5n(n4)CCCN5c4cccc(Cl)c4)(C2)C3)o1`, at Gamma-secretase, the IC50 was found to be 0.777 µM. In series [1], this compound showed a logD at 24 h of 2.4. Moreover, the concentration in solution in series [2] (solubility at 12 h) was 167 µg/mL (≈ 420 µM).

Turning to `Cc1nnc(-c2ccc(Nc3nc4n(n3)CCCN4c3ccc(OC(F)(F)F)cc3)cc2)o1`, the IC50 at Gamma-secretase turned out to be 0.227 µM. In addition, the logD at 24 h in series [1] is more than 4. Also, in series [2], the solubility at 12 h is less than 0.1 µg/mL.

For `Cc1cc(C23CC(Nc4nc5n(n4)CCCC[C@H]5c4ccc(F)c(F)c4F)(C2)C3)ncn1`, the IC50 on Gamma-secretase worked out at 0.011 µM. Moreover, the logD at 24 h in series [1] was 3.8. The solubility at 12 h in series [2] came out at 1 µg/mL (≈ 2.27 µM).

On to `Cc1nnc(N2CC3CCC(C2)C3Nc2nc3n(n2)CCCN3c2cccc(Cl)c2)o1` (centres undefined), for which, at Gamma-secretase, the IC50 was determined as 0.034 µM. This compound also had a logD at 24 h in series [1] of 2.7. This compound returned a solubility at 12 h in series [2] of 233 µg/mL (≈ 528 µM).

For the compound `Cc1nnc(C23CCC(Nc4nc5n(n4)CCCN5c4cccc(Cl)c4)(CC2)CC3)o1`, the IC50 on Gamma-secretase worked out at 0.114 µM. In series [1], this compound displayed a logD at 24 h of 3.1. In series [2], this compound gave a solubility at 12 h of 132 µg/mL (≈ 300 µM).

For the compound `Cc1nnc(N2CC3CCC(C2)C3Nc2nc(Cc3ccc(Cl)cc3)cc(C(C)(C)O)n2)o1` (centres undefined), the half-inhibitory concentration (IC50) at Gamma-secretase was found to be 0.038 µM. In series [1], this compound displayed a pH-dependent lipophilicity (logD) at 24 h of 4. The amount in solution in series [2] (solubility at 12 h) came to 18 µg/mL (≈ 38.4 µM).

In the case of `Cc1nnc(-c2ccc(Nc3nc(Cc4ccc(Cl)cc4)cc(C(C)(C)O)n3)cc2)o1`, at Gamma-secretase, the IC50 stood at 0.478 µM. In series [1], this compound came in with a logD at 24 h of more than 4. In series [2], this compound yielded a solubility at 12 h of less than 0.1 µg/mL.

As to `Cc1nnc(C23CCC(Nc4nc5n(n4)CCCN5c4ccc(OC(F)(F)F)cc4)(CC2)CC3)o1`, the IC50 on Gamma-secretase is 0.021 µM. Besides, the logD at 24 h in series [1] came out at 3.7. The solubility at 12 h in series [2] is 0.4 µg/mL (≈ 0.817 µM).

As for `Cc1nnc(-c2ccc(Nc3nc(Oc4cccc(Cl)c4)n(C(C)C)n3)cc2)o1`, on Gamma-secretase, the IC50 stood at 0.51 µM. The compound also yielded a logD at 24 h in series [1] of more than 4. This compound also registered a solubility at 12 h in series [2] of less than 0.1 µg/mL.

Consider `Cc1cc(N2CC3CCC(C2)C3Nc2nc3n(n2)CCCC[C@H]3c2ccc(F)c(F)c2F)ncn1` (some centres undefined), for which the IC50 at Gamma-secretase is 0.017 µM. In series [1], the logD at 24 h turned out to be 3.4. The solubility at 12 h in series [2] came out at 7 µg/mL (≈ 14.5 µM).

Take `Cc1nnc(C23CCC(Nc4nc(Cc5ccc(Cl)cc5)cc(C(C)(C)O)n4)(CC2)CC3)o1`: the IC50 at Gamma-secretase was found to be 0.146 µM. Moreover, the logD at 24 h in series [1] was more than 4. In series [2], the solubility at 12 h is less than 0.1 µg/mL.

As to `Cc1nnc(C23CC(Nc4nc5n(n4)CCCN5c4ccc(OC(F)(F)F)cc4)(C2)C3)o1`, the IC50 on Gamma-secretase was 0.587 µM. The compound also gave a logD at 24 h in series [1] of 2.8. Moreover, the solubility at 12 h in series [2] worked out at 3.2 µg/mL (≈ 7.15 µM).

`Cc1nnc(C23CC(Nc4nc(Oc5cccc(Cl)c5)n(C(C)C)n4)(C2)C3)o1`: the IC50 on Gamma-secretase was 0.214 µM. In addition, the log distribution coefficient (logD) at 24 h in series [1] came out at 4.1. This compound also gave a solubility at 12 h in series [2] of 88 µg/mL (≈ 220 µM).

Turning to `Cc1nnc(-c2ccc(Nc3nc4n(n3)CCCN4c3cccc(Cl)c3)cc2)o1`, the IC50 on Gamma-secretase amounted to 0.095 µM. In series [1], this compound gave a logD at 24 h of 3.2. The compound also had a solubility at 12 h in series [2] of less than 0.1 µg/mL.

Regarding `Cc1nnc(N2CC3CCC(C2)C3Nc2nc3n(n2)CCCN3c2ccc(OC(F)(F)F)cc2)o1` (centres undefined), at Gamma-secretase, the IC50 amounted to 0.046 µM. In series [1], this compound yielded a log distribution coefficient (logD) at 24 h of 3.5. For the same compound, the concentration in solution in series [2] (solubility at 12 h) came to 106 µg/mL (≈ 216 µM).

In the case of `Cc1nnc(N2CC3CCC(C2)C3Nc2nc(Oc3cccc(Cl)c3)n(C(C)C)n2)o1` (centres undefined), the IC50 at Gamma-secretase came out at 0.042 µM. For the same compound, the logD at 24 h in series [1] stood at 3.6. The compound also displayed a solubility at 12 h in series [2] of 104 µg/mL (≈ 234 µM).

For the compound `Cc1nnc(C23CC(Nc4nc(Cc5ccc(Cl)cc5)cc(C(C)(C)O)n4)(C2)C3)o1`, the IC50 at Gamma-secretase is 0.52 µM. In series [1], this compound showed a logD at 24 h of 4. In series [2], this compound came in with a solubility at 12 h of 11 µg/mL (≈ 25.8 µM).

Regarding `Cc1nnc(C23CCC(Nc4nc(Oc5cccc(Cl)c5)n(C(C)C)n4)(CC2)CC3)o1`, the IC50 at Gamma-secretase was 0.118 µM. This compound gave a pH-dependent lipophilicity (logD) at 24 h in series [1] of 4.1. For the same compound, the solubility at 12 h in series [2] is 15 µg/mL (≈ 33.9 µM).
